The source made the active and inactive calls. The calls are words filed in the database; no cut-off is given here.
Tests used:
[1] = Cytotoxicity against mouse Osteoblasts at 20 uM after 48 hrs by MTT assay; format: cell-based; settings: osteoblast
Method in brief: (§1)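 Primary osteoblasts isolated from newborn mouse skull, exposed to compound for 48 h; cell death measured by MTT; % cytotoxicity versus untreated cells, mean ± SEM of six replicates, significance by p-value.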

MCF7 = test: Antiproliferative activity against human MCF7 cells after 48 hrs by MTT assay; format: functional, cell-based; settings: MCF7, 48 h
Bel-7402 = test: Antiproliferative activity against human Bel7402 cells after 48 hrs by MTT assay; format: functional, cell-based; settings: Bel-7402, 48 h
A549 = test: Antiproliferative activity against human A549 cells after 48 hrs by MTT assay; format: functional, cell-based; settings: A549, 48 h
[2] = Cytotoxicity against mouse Osteoblasts at 40 uM after 48 hrs by MTT assay; format: cell-based; settings: osteoblast; method in brief: as §1
[3] = Cytotoxicity against mouse Osteoblasts at 100 uM after 48 hrs by MTT assay; format: cell-based; settings: osteoblast; method in brief: as §1
K562 = test: Antiproliferative activity against human K562 cells after 48 hrs by MTT assay; format: functional, cell-based; settings: K562, 48 h
[4] = Cytotoxicity against mouse Osteoblasts at 1 uM after 48 hrs by MTT assay; format: cell-based; settings: osteoblast; method in brief: as §1
[5] = Cytotoxicity against mouse Osteoblasts at 10 uM after 48 hrs by MTT assay; format: cell-based; settings: osteoblast; method in brief: as §1
HL-60 = test: Antiproliferative activity against human HL60 cells after 48 hrs by MTT assay; format: functional, cell-based; settings: HL-60, 48 h
DNA [6] = test: Binding affinity to calf thymus DNA in phosphate buffer at pH 7.4 assessed as change in melting temperature at 5 uM after 10 mins by thermal denaturation method; format: nucleic-acid assay; settings: Bos taurus
Method in brief: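 Thermal denaturation: Ct-DNA 5.0×10^-5 M with or without compound at 5.0×10^-6 M, phosphate buffer (1 mM, pH 7.4) with 5 mM NaCl and 4% DMSO; melting curves recorded, Tm taken as temperature at which half the DNA melts; ΔTm relative to free Ct-DNA.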

DNA [7] = test: Binding affinity to calf thymus DNA in phosphate buffer at pH 7.4 at 5 uM after 10 mins by fluorescence spectroscopy; format: nucleic-acid assay; settings: Bos taurus
Method in brief: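 Compound at 5.0×10^-6 M, excited at 329–336 nm depending on compound, titrated with Ct-DNA (0–90 μM) in 10 mM phosphate buffer pH 7.4, 50 mM NaCl, 4% DMSO, 25 °C; emission near 455 nm; F/F0 plotted against DNA concentration, Stern-Volmer analysis gives binding efficiency.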

DNA [8] = test: Binding affinity to calf thymus DNA in phosphate buffer at pH 7.4 assessed as intercalation in DNA at 20 uM after 10 mins by circular dichroism method; format: nucleic-acid assay; settings: Bos taurus
Method in brief: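 CD spectra of Ct-DNA (5.0×10^-5 M) with and without compound (2.0×10^-5 M) recorded in 10 mM phosphate buffer pH 7.4 containing 50 mM NaCl and 4% DMSO at 25 °C.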

DNA [9] = test: Binding affinity to calf thymus DNA in phosphate buffer at pH 7.4 assessed as hypochromic effect at 1.0 x 10^-5 M by UV-visible spectroscopy; format: nucleic-acid assay; settings: Bos taurus
Method in brief: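 Compound at 1.0×10^-5 M titrated with Ct-DNA (0–180 μM) in 10 mM phosphate buffer pH 7.4, 50 mM NaCl, 4% DMSO, 25 °C; UV-Vis absorption change at absorption maximum, hypochromicity percentage derived, binding fitted.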

Row | SMILES | Activity [1] [%] | IC50 (MCF7) [µM] | IC50 (Bel-7402) [µM] | IC50 (A549) [µM] | Activity [2] [%] | Activity [3] [%] | IC50 (K562) [µM] | Activity [4] [%] | Activity [5] [%] | IC50 (HL-60) [µM] | ΔTm (DNA [6]) [°C] | Activity (DNA [7]) | Activity (DNA [8]) | Activity (DNA [9]) [%]
1 | CCN(CC)CCOc1ccc(-c2c(-c3ccccc3)c(=O)oc3cc(OCCN(CC)CC)ccc23)cc1 | 12.2 | 7.9 | 8.04 | 8.31 | 20.6 | 42.2 | 3.79 | -3.1 | 3.2 | 3.98 | – | – | – | –
2 | O=c1oc2cc(OCCN3CCOCC3)ccc2c(-c2ccc(O)cc2)c1-c1ccccc1 | – | > 100 | – | 94.1 | – | – | > 100 | – | – | – | – | – | – | –
3 | O=c1oc2cc(O)ccc2c(-c2ccc(O)cc2)c1-c1ccc(O)cc1 | – | > 100 | – | > 100 | – | – | > 100 | – | – | – | – | – | – | –
4 | O=c1oc2cc(OCCN3CCCC3)ccc2c(-c2ccc(OCCN3CCCC3)cc2)c1-c1ccc(OCCN2CCCC2)cc1 | – | 92.8 | – | 86.3 | – | – | 75.3 | – | – | – | – | – | – | –
5 | CC/C(=C(\c1ccccc1)c1ccc(OCCN(C)C)cc1)c1ccccc1 [TAMOXIFEN] | – | 13.5 | – | – | – | – | – | – | – | – | – | – | – | –
6 | O=c1oc2cc(O)ccc2c(-c2ccc(O)cc2)c1-c1ccccc1 | – | > 100 | – | > 100 | – | – | > 100 | – | – | – | 1.1 | 5.41 ×10² /M | inactive | 8
7 | O=c1oc2cc(OCCN3CCCC3)ccc2c(-c2ccc(O)cc2)c1-c1ccccc1 | – | 50 | – | 54.3 | – | – | 44.5 | – | – | – | – | – | – | –
8 | COc1ccc2c(-c3ccc(OCCN4CCCC4)cc3)c(-c3ccccc3)c(=O)oc2c1 | – | > 100 | – | 89.8 | – | – | 93.3 | – | – | – | – | – | – | –
9 | COc1ccc2c(-c3ccc(OCCN4CCCCC4)cc3)c(-c3ccccc3)c(=O)oc2c1 | – | 29.6 | – | 23.4 | – | – | 19.6 | – | – | – | 3.2 | 3.12 ×10³ /M | Active | 12
10 | O=c1oc2cc(OCCN3CCCCC3)ccc2c(-c2ccc(OCCN3CCCCC3)cc2)c1-c1ccc(OCCN2CCCCC2)cc1 | – | 48.2 | – | 56.3 | – | – | 39.4 | – | – | – | 8.8 | 3.16 ×10⁴ /M | Active | 25
11 | O=c1oc2cc(OCCN3CCCCC3)ccc2c(-c2ccc(O)cc2)c1-c1ccccc1 | – | 86.6 | – | 91.2 | – | – | 81.2 | – | – | – | – | – | – | –
12 | O=c1oc2cc(OCCN3CCOCC3)ccc2c(-c2ccc(OCCN3CCOCC3)cc2)c1-c1ccc(OCCN2CCOCC2)cc1 | – | > 100 | – | > 100 | – | – | > 100 | – | – | – | – | – | – | –
13 | O=c1oc2cc(OCCN3CCCCC3)ccc2c(-c2ccc(OCCN3CCCCC3)cc2)c1-c1ccccc1 | 7.4 | 11.4 | 8.19 | 6.64 | 14.2 | 39.2 | 2.91 | -8 | -2.6 | 5.28 | 4.3 | 4.21 ×10³ /M | Active | 23
14 | CCN(CC)CCOc1ccc2c(-c3ccc(O)cc3)c(-c3ccccc3)c(=O)oc2c1 | – | > 100 | – | > 100 | – | – | > 100 | – | – | – | – | – | – | –
15 | CCN(CC)CCOc1ccc(-c2c(-c3ccc(OCCN(CC)CC)cc3)c3ccc(OCCN(CC)CC)cc3oc2=O)cc1 | – | 68.8 | – | 45.2 | – | – | 41.9 | – | – | – | – | – | – | –
16 | O=c1oc2cc(OCCN3CCOCC3)ccc2c(-c2ccc(OCCN3CCOCC3)cc2)c1-c1ccccc1 | – | > 100 | > 100 | > 100 | – | – | > 100 | – | – | > 100 | 2 | 2.68 ×10² /M | Active | 13
17 | COc1ccc2c(-c3ccc(O)cc3)c(-c3ccccc3)c(=O)oc2c1 | – | > 100 | – | > 100 | – | – | > 100 | – | – | – | – | – | – | –
18 | COc1ccc2c(-c3ccc(OCCN4CCOCC4)cc3)c(-c3ccccc3)c(=O)oc2c1 | – | > 100 | – | > 100 | – | – | > 100 | – | – | – | – | – | – | –
19 | CCN(CC)CCOc1ccc(-c2c(-c3ccccc3)c(=O)oc3cc(OC)ccc23)cc1 | – | 76.7 | – | 60.8 | – | – | 88.8 | – | – | – | – | – | – | –
20 | O=c1oc2cc(OCCN3CCCC3)ccc2c(-c2ccc(OCCN3CCCC3)cc2)c1-c1ccccc1 | 10.1 | 12.3 | 8.66 | 6.31 | 18.2 | 36.1 | 4.58 | -5.1 | -6.7 | 5.93 | – | – | – | –
